Experimental data taken from ChEMBL document CHEMBL4270530, “Surmounting the resistance against EGFR inhibitors through the development of thieno[2,3-d]pyrimidine-based dual EGFR/HER2 inhibitors” (Eur J Med Chem, 2018).

Key:
A-431 = test: Cytotoxicity against human A431 cells over expressing EGFR assessed as reduction in cell viability after 72 hrs by sulforhodamine B assay; type: functional, cell-based; settings: A-431, 72 h
In short: (§1)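 Cells seeded and grown 24 h, then exposed to 0.1% DMSO vehicle or 0.3125-20 μM compound for 72 h. Fixed with ice-cold 50% TCA (1 h, 4 °C), stained with 0.4% SRB 30 min at room temperature, dye solubilized in 10 mM tris base pH 10.5, OD read at 560 nm. Survival fraction = OD treated/OD vehicle; IC50 from triplicates of at least two independent experiments, mean ± SD.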

MDA-MB-361 = test: Cytotoxicity against human MDA-MB-361 cells over expressing HER2 assessed as reduction in cell viability after 72 hrs by sulforhodamine B assay; type: functional, cell-based; settings: MDA-MB-361, 72 h; in short: as §1
HL-60(TB) = test: Growth inhibition of human HL-60(TB) cells assessed as cell growth at 10 uM incubated for 48 hrs by sulforhodamine B assay relative to control; type: functional; settings: HL-60, 48 h, read-out: Activity
In short: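 Single-dose (10 µM) screen across the full NCI-60 panel, run by the NCI Developmental Therapeutics Program. Read-out is growth percent relative to untreated control, taken from the NCI one-dose mean graph.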

SR = test: Growth inhibition of human SR cells assessed as cell growth at 10 uM incubated for 48 hrs by sulforhodamine B assay relative to control; type: functional; settings: read-out: Activity
In short: (§2)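 NCI-60 single-dose screen at 10 µM run by the NCI Developmental Therapeutics Program; growth percent read from the one-dose mean graph, with percent inhibition approximated from those growth-percent values.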

EKVX = test: Growth inhibition of human EKVX cells at 10 uM incubated for 48 hrs by sulforhodamine B assay relative to control; type: functional; settings: read-out: GI
In short: (§3)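 NCI-60 one-dose screen run by the NCI Developmental Therapeutics Program at a single 10 µM concentration; growth percent read from the one-dose mean graph.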

HOP-62 = test: Growth inhibition of human HOP62 cells assessed as cell growth at 10 uM incubated for 48 hrs by sulforhodamine B assay relative to control; type: functional; settings: HOP-62, 48 h, read-out: Activity; in short: as §3
NCI-H322M = test: Growth inhibition of human NCI-H322M cells at 10 uM incubated for 48 hrs by sulforhodamine B assay relative to control; type: functional; settings: read-out: GI; in short: as §3
HCC 2998 = test: Growth inhibition of human HCC2998 cells assessed as cell growth at 10 uM incubated for 48 hrs by sulforhodamine B assay relative to control; type: functional; settings: HCC 2998, 48 h, read-out: Activity; in short: as §3
HCT-116 = test: Growth inhibition of human HCT116 cells assessed as cell growth at 10 uM incubated for 48 hrs by sulforhodamine B assay relative to control; type: functional; settings: HCT-116, 48 h, read-out: Activity; in short: as §3
HT-29 = test: Growth inhibition of human HT-29 cells assessed as cell growth at 10 uM incubated for 48 hrs by sulforhodamine B assay relative to control; type: functional; settings: HT-29, 48 h, read-out: Activity; in short: as §3
SW-620 = test: Growth inhibition of human SW620 cells assessed as cell growth at 10 uM incubated for 48 hrs by sulforhodamine B assay relative to control; type: functional; settings: SW-620, 48 h, read-out: Activity; in short: as §2
SF-268 = test: Growth inhibition of human SF268 cells assessed as cell growth at 10 uM incubated for 48 hrs by sulforhodamine B assay relative to control; type: functional; settings: SF-268, 48 h, read-out: Activity; in short: as §3
SF-539 = test: Growth inhibition of human SF539 cells assessed as cell growth at 10 uM incubated for 48 hrs by sulforhodamine B assay relative to control; type: functional; settings: SF-539, 48 h, read-out: Activity; in short: as §3
SNB-75 = test: Growth inhibition of human SNB75 cells assessed as cell growth at 10 uM incubated for 48 hrs by sulforhodamine B assay relative to control; type: functional; settings: SNB-75, 48 h, read-out: Activity; in short: as §2
U-251 = test: Growth inhibition of human U251 cells assessed as cell growth at 10 uM incubated for 48 hrs by sulforhodamine B assay relative to control; type: functional; settings: U-251, 48 h, read-out: Activity; in short: as §2
Malme-3M = test: Growth inhibition of human MALME-3M cells assessed as cell growth at 10 uM incubated for 48 hrs by sulforhodamine B assay relative to control; type: functional; settings: read-out: Activity; in short: as §3
M14 = test: Growth inhibition of human M14 cells assessed as cell growth at 10 uM incubated for 48 hrs by sulforhodamine B assay relative to control; type: functional; settings: M14, 48 h, read-out: Activity; in short: as §3
MDA-MB-435 = test: Growth inhibition of human MDA-MB-435 cells assessed as cell growth at 10 uM incubated for 48 hrs by sulforhodamine B assay relative to control; type: functional; settings: MDA-MB-435, 48 h, read-out: Activity; in short: as §3
OVCAR-3 = test: Growth inhibition of human OVCAR3 cells assessed as cell growth at 10 uM incubated for 48 hrs by sulforhodamine B assay relative to control; type: functional; settings: OVCAR-3, 48 h, read-out: Activity; in short: as §3
OVCAR-5 = test: Growth inhibition of human OVCAR5 cells assessed as cell growth at 10 uM incubated for 48 hrs by sulforhodamine B assay relative to control; type: functional; settings: OVCAR-5, 48 h, read-out: Activity; in short: as §3
OVCAR-8 = test: Growth inhibition of human OVCAR8 cells assessed as cell growth at 10 uM incubated for 48 hrs by sulforhodamine B assay relative to control; type: functional; settings: OVCAR-8, 48 h, read-out: Activity; in short: as §3
NCI/ADR-RES = test: Growth inhibition of human NCI/ADR-RES cells assessed as cell growth at 10 uM incubated for 48 hrs by sulforhodamine B assay relative to control; type: functional; settings: read-out: Activity; in short: as §3
SK-OV-3 = test: Growth inhibition of human SKOV3 cells at 10 uM incubated for 48 hrs by sulforhodamine B assay relative to control; type: functional; settings: SK-OV-3, 48 h, read-out: GI; in short: as §3
A498 = test: Growth inhibition of human A498 cells assessed as cell growth at 10 uM incubated for 48 hrs by sulforhodamine B assay relative to control; type: functional; settings: A498, 48 h, read-out: Activity; in short: as §3
ACHN = test: Growth inhibition of human ACHN cells at 10 uM incubated for 48 hrs by sulforhodamine B assay relative to control; type: functional; settings: read-out: GI; in short: as §3
TK-10 = test: Growth inhibition of human TK10 cells at 10 uM incubated for 48 hrs by sulforhodamine B assay relative to control; type: functional; settings: TK-10, 48 h, read-out: GI; in short: as §2
UO-31 = test: Growth inhibition of human UO31 cells assessed as cell growth at 10 uM incubated for 48 hrs by sulforhodamine B assay relative to control; type: functional; settings: UO-31, 48 h, read-out: Activity; in short: as §2
PC-3 = test: Growth inhibition of human PC3 cells assessed as cell growth at 10 uM incubated for 48 hrs by sulforhodamine B assay relative to control; type: functional; settings: PC-3, 48 h, read-out: Activity; in short: as §3
MCF7 = test: Growth inhibition of human MCF7 cells assessed as cell growth at 10 uM incubated for 48 hrs by sulforhodamine B assay relative to control; type: functional; settings: MCF7, 48 h, read-out: Activity; in short: as §3
BT-549 = test: Growth inhibition of human BT549 cells assessed as cell growth at 10 uM incubated for 48 hrs by sulforhodamine B assay relative to control; type: functional; settings: BT-549, 48 h, read-out: Activity; in short: as §3

Structure (SMILES)	IC50 (A-431) [µM]	IC50 (MDA-MB-361) [µM]	growth at 10 µM (HL-60(TB)) [%]	growth at 10 µM (SR) [%]	inhibition of growth at 10 µM (EKVX) [%]	growth at 10 µM (HOP-62) [%]	inhibition of growth at 10 µM (NCI-H322M) [%]	growth at 10 µM (HCC 2998) [%]	growth at 10 µM (HCT-116) [%]	growth at 10 µM (HT-29) [%]	growth at 10 µM (SW-620) [%]	growth at 10 µM (SF-268) [%]	growth at 10 µM (SF-539) [%]	growth at 10 µM (SNB-75) [%]	growth at 10 µM (U-251) [%]	growth at 10 µM (Malme-3M) [%]	growth at 10 µM (M14) [%]	growth at 10 µM (MDA-MB-435) [%]	growth at 10 µM (OVCAR-3) [%]	growth at 10 µM (OVCAR-5) [%]	also measured
Nc1ccc(-c2cc3c(Nc4ccc(OCc5cccc(F)c5)c(Cl)c4)ncnc3s2)cc1	9.76	5.7	48.2	14.5	80	62.3	75	38.6	50.7	84.5	74.1	52.1	57.4	87.2	57	42.1	51.9	43.8	46.6	77.9	growth at 10 µM (OVCAR-8): 63.1%; growth at 10 µM (NCI/ADR-RES): 50.4%; inhibition of growth at 10 µM (SK-OV-3): 100%; growth at 10 µM (A498): 39.3%; inhibition of growth at 10 µM (ACHN): 70%; inhibition of growth at 10 µM (TK-10): 70%; growth at 10 µM (UO-31): 19.6%; growth at 10 µM (PC-3): 29.6%; growth at 10 µM (MCF7): 26.2%; growth at 10 µM (BT-549): 61.2%
O=[N+]([O-])c1ccc(-c2cc3c(Nc4ccc(OCc5cccc(F)c5)c(Cl)c4)ncnc3s2)cc1	11	7.5	79.2	68.6	20	94.7	15	97.3	60.2	66.9	93.5	80.1	99.2	98.5	55.1	94.4	77.2	91.9	34.5	101	growth at 10 µM (OVCAR-8): 70.3%; growth at 10 µM (NCI/ADR-RES): 80.5%; inhibition of growth at 10 µM (SK-OV-3): 0%; growth at 10 µM (A498): 84.8%; inhibition of growth at 10 µM (ACHN): 23%; inhibition of growth at 10 µM (TK-10): 30%; growth at 10 µM (UO-31): 59.2%; growth at 10 µM (PC-3): 54.1%; growth at 10 µM (MCF7): 78.9%; growth at 10 µM (BT-549): 103%
